25 compounds from ChEMBL document CHEMBL1153112, “Identification of a series of substituted 2-piperazinyl-5-pyrimidylhydroxamic acids as potent histone deacetylase inhibitors” (Bioorg Med Chem Lett, 2010) can be followed below.

pIC50: −log10 of the molar value. In brackets after ≈: the same amount, converted by molar mass.

Series [1] deals with A2780. Description: Antiproliferative activity against human A2780 cells. It counts as functional, cell-based. The essentials: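 A2780 ovarian carcinoma proliferation assay in 384-well format, modified from the patent protocol. IC50 given as the mean of triplicate experiments ± SD; some values come from a single experiment.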
The target in another series is Histone deacetylase. Description: Inhibition of HDAC in human HeLa cells extractt. It counts as cell-free.
Series [2] relates to A2780. Description: Anticancer activity against human A2780 cells expressing p21 waf1,cip1 xenografted in athymic nude mouse assessed as fold increase in fluorescence at 40 mg/kg, po administered once for 3 days relative to R306465. The format is functional. An outline of the steps:
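A2780 ovarian carcinoma cells engineered to express ZsGreen under the p21waf1,cip1 promoter were grafted subcutaneously into athymic nude mice. Animals were dosed orally at 40 mg/kg for 3 days. In vivo fluorescence induction was then read by noninvasive whole-body imaging and expressed as fold increase versus reference R306465 set at 1.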
(In general: In xenograft studies the graft and the host belong to different species.)

Series [3] can be described thus: Clearance in Sprague-Dawley rat at 2.5 mg/kg, iv administered in water at pH 4.4. It counts as ADME, organism-based. More on the design: dose 2.5 mg/kg, route intravenous. Conditions: in vivo. The essentials: (§1)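 Male Sprague-Dawley rats. IV arm dosed at 2.5 mg/kg in water at pH 4.4; oral arm dosed at 10 mg/kg in water at pH 4.5. AUC0-inf taken for each route. Clearance and Vdss come from the IV arm. F (%) comes from the oral versus IV exposure.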

Series [4] in a line: Oral bioavailability in Sprague-Dawley rat at 10 mg/kg administered in water at pH 4.5. It counts as ADME, organism-based. The following applies: in vivo. An outline of the steps:
as §1

The nature of series [5]: AUC (0 to infinity) in Sprague-Dawley rat at 10 mg/kg, po administered in water at pH 4.5. The format is ADME, organism-based. Also on record: time infinity, dose 10 mg/kg, route oral. Conditions: plasma. The essentials:
as §1

Series [6] in a line: AUC (0 to infinity) in Sprague-Dawley rat at 2.5 mg/kg, iv administered in water at pH 4.4. Also on record: time infinity, dose 2.5 mg/kg, route intravenous. It counts as ADME, organism-based. The following applies: plasma. The essentials:
as §1

A short description of series [7]: Half life in Sprague-Dawley rat at 2.5 mg/kg, iv administered in water at pH 4.4 measured 1 to 4 hrs post dose. It counts as ADME, organism-based. More on the design: dose 2.5 mg/kg, route intravenous. Conditions: in vivo. The essentials:
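Male Sprague-Dawley rats given 2.5 mg/kg IV in water at pH 4.4. Terminal half-life fitted over the 1 h to 4 h post-dose window.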

The nature of series [8]: Volume of distribution at steady state in Sprague-Dawley rat at 2.5 mg/kg, iv administered in water at pH 4.4. It counts as ADME, organism-based. More on the design: dose 2.5 mg/kg, route intravenous. The following applies: in vivo, read-out: Vdss. The essentials:
as §1

The nature of series [9]: Thermodynamic solubility in phosphate-citrate buffer at pH 7.4. It counts as physicochemical. An outline of the steps: (§2)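 Thermodynamic solubility. About 2.5 mg of solid was weighed and equilibrated in phosphate-citrate buffer at the stated pH, then filtered where needed. The filtrate was diluted in 0.1 N HCl/acetonitrile (1/1) and the concentration measured by UPLC.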

Series [10] in a line: Half life in Sprague-Dawley rat at 2.5 mg/kg, iv administered in water at pH 4.4 measured 2 to 8 hrs post dose. The format is ADME, organism-based. More on the design: dose 2.5 mg/kg, route intravenous. The following applies: in vivo. The essentials: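 Male Sprague-Dawley rats given 2.5 mg/kg IV in water at pH 4.4. Half-life estimated from the 2 h to 8 h post-dose interval.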

The nature of series [11]: Thermodynamic solubility in phosphate-citrate buffer at pH 4.6. The format is physicochemical. An outline of the steps:
as §2

A short description of series [12]: Thermodynamic solubility in phosphate-citrate buffer at pH 7.7. The format is physicochemical. The essentials: as §2

For `O=C(NO)c1cnc(N2CCC(NC(/C=C/c3ccccc3)CO)CC2)nc1` (centres undefined), the negative-log IC50 (pIC50) (in general, −log10 of the IC50, conventionally taken in molar units) with A2780 [1] (Homo sapiens, A2780) is 6.66. Further, the IC50 – broadly, the concentration that gives 50% inhibition – at Histone deacetylase is on record as 7 nM.
In the series on A2780 [1] (Homo sapiens, A2780), `COCC(/C=C/c1ccccc1)N1CCN(c2ncc(C(=O)NO)cn2)CC1` (centres undefined) showed a negative-log IC50 (pIC50) of 7.35. This compound had an IC50 on Histone deacetylase of 1.5 nM.
The corresponding values for `CN1CCN(CC(/C=C/c2ccccc2)N2CCN(c3ncc(C(=O)NO)cn3)CC2)CC1` (centres undefined) are 6.41 and 6.9 nM.
In the same order, the values of `O=C(NO)c1cnc(N2CCN(C(/C=C/c3ccccc3)C(=O)N3CCOCC3)CC2)nc1` (centres undefined) are 6.91 and 7 nM.
The corresponding values for `O=C(NO)c1cnc(N2CCN(C(/C=C/c3ccc(C(F)(F)F)cc3)CO)CC2)nc1` (centres undefined) are 7.19 and 2.1 nM.
`O=C(NO)c1cnc(N2CCC(CNC(/C=C/c3ccccc3)CO)CC2)nc1` (centres undefined) showed a pIC50 with A2780 [1] (Homo sapiens, A2780) of 7.33. This compound had a half-inhibitory concentration (IC50) on Histone deacetylase of 1.5 nM.
Regarding `O=C(NO)c1cnc(N2CCN(C(/C=C/c3ccccc3F)CO)CC2)nc1` (centres undefined), the pIC50 with A2780 [1] (Homo sapiens, A2780) was over 7.52. The compound also came in with an IC50 on Histone deacetylase of 2 nM.
The corresponding values for `O=C(NO)c1cnc(N2CCN(Cc3ccc4ccccc4c3)CC2)nc1` are 7.18 and 1.5 nM.
In the same order, the values of `COc1ccc(/C=C/C(CO)N2CCN(c3ncc(C(=O)NO)cn3)CC2)cc1` (centres undefined) are 7.74 and 0.95 nM.
For `O=C(NO)c1cnc(N2CCN(C(/C=C/c3ccccc3)CN3CCOCC3)CC2)nc1` (centres undefined), the negative logarithm of the IC50 (pIC50) with A2780 [1] (Homo sapiens, A2780) was 6.50. On Histone deacetylase, the IC50 amounted to 11 nM.
The compound `Cc1ccc(/C=C/C(CO)N2CCN(c3ncc(C(=O)NO)cn3)CC2)cc1` (centres undefined) had a negative-log IC50 (pIC50) in the series with A2780 [1] (Homo sapiens, A2780) of 7.74. The same compound displayed a half-inhibitory concentration (IC50) on Histone deacetylase of 1 nM.
In the same order, the values of `CC(/C=C/c1ccccc1)N1CCN(c2ncc(C(=O)NO)cn2)CC1` (centres undefined) are 7.70 and 1.7 nM.
The corresponding values for `CNC(=O)C(/C=C/c1ccccc1)N1CCN(c2ncc(C(=O)NO)cn2)CC1` (centres undefined) are 6.80 and 3.3 nM.
Consider `NC(/C=C/c1ccccc1)CN1CCN(c2ncc(C(=O)NO)cn2)CC1` (centres undefined), for which the “fold change (FC)” value in the series on A2780 [2] is recorded as 0.5. Also, the pIC50 in the series with A2780 [1] (Homo sapiens, A2780) was 6.55. For the same compound, at Histone deacetylase, the concentration for half-maximal inhibition (IC50) was determined as 3.8 nM.
As for `O=C(NO)c1cnc(N2CCOC(CNC(/C=C/c3ccccc3)CO)C2)nc1` (centres undefined), the negative-log IC50 (pIC50) in the series with A2780 [1] (Homo sapiens, A2780) is 6.53. Further, the 50% inhibitory concentration (IC50) against Histone deacetylase is reported as 8 nM.
The corresponding values for `O=C(NO)c1cnc(N2CCN(C(/C=C/c3ccc(Cl)cc3)CO)CC2)nc1` (centres undefined) are 7.77 and 1.2 nM.
In the same order, the values of `O=C(NO)c1cnc(N2CCN(C(/C=C/c3ccc(-c4ccccc4)cc3)CO)CC2)nc1` (centres undefined) are 7.54 and 0.9 nM.
The corresponding values for `O=C(NO)c1cnc(N2CCN(C(/C=C/c3cccc(F)c3)CO)CC2)nc1` (centres undefined) are 7.44 and 1.2 nM.
`O=C(NO)c1cnc(N2CCN(C(/C=C/c3ccc(F)cc3)CO)CC2)nc1` (single isomer, unassigned; (+)) had a pIC50 with A2780 [1] (a2780) of 7.57.
In the case of `O=C(NO)c1cnc(N2CCN(C(/C=C/c3ccc(F)cc3)CO)CC2)nc1` (single isomer, unassigned; (-)), the clearance (as a rule, the rate of elimination divided by the concentration) in series [3] was 76.7 mL/min/kg. In addition, in [4], the bioavailability (commonly the share of a dose that reaches the circulation, judged against a reference dose that is usually intravenous) was 22%. The values for the AUC(0-inf) in [5] and in series [6] were 466 ng·h/mL and 521 ng·h/mL, respectively. This compound gave a negative-log IC50 (pIC50) in the series with A2780 [1] (a2780) of 7.51. The half-life (usually the time in which the quantity being followed falls by half) in [7] is 0.8 h. For the same compound, the Vd in series [8] is 1.6 L/kg.
`O=C(NO)c1cnc(N2CCN(C(/C=C/c3ccccc3)CO)CC2)nc1` (single isomer, unassigned; (-)): the negative logarithm of the IC50 (pIC50) with A2780 [1] (a2780) is 7.52. Besides, the concentration for half-maximal inhibition (IC50) at Histone deacetylase is reported as 1.8 nM.
In the series with A2780 [1] (a2780), `O=C(NO)c1cnc(N2CCN(C(/C=C/c3ccccc3)CO)CC2)nc1` (stereo in doubt; 3a1) gave a negative-log IC50 (pIC50) of 7.40. On Histone deacetylase, the IC50 is on record as 1 nM.
Take `O=C(NO)c1cnc(N2CCN(C(/C=C/c3ccccc3)CO)CC2)nc1` (stereo in doubt; 3a): the thermodynamic solubility (commonly solubility found after equilibrating the solid with the medium) in series [9] is 1100 µg/mL (≈ 2980 µM); in series [11], over 10000 µg/mL. Further, the “fold change (FC)” value in the series with A2780 [2] is listed as 5. In addition, the clearance in series [3] was 98.3 mL/min/kg. In series [4], this compound showed a bioavailability of 19%. In [10], this compound had a half-life of 2.6 h. For the same compound, the AUC(0-inf) (usually total exposure, with the tail of the curve extrapolated) worked out at 316 ng·h/mL in series [5] and 413 ng·h/mL in [6]. Moreover, in the series with A2780 [1] (Homo sapiens, A2780), the negative-log IC50 (pIC50) is 7.60. On Histone deacetylase, this compound returned an IC50 of 2 nM. Also, in series [8], the Vd stood at 5.8 L/kg.
As for `O=C(NO)c1cnc(N2CCN(C(/C=C/c3ccc(F)cc3)CO)CC2)nc1` (stereo in doubt; 3i), the pIC50 in the series with A2780 [1] (Homo sapiens, A2780) is 7.49.
In the case of `O=C(NO)c1cnc(N2CCN(S(=O)(=O)c3ccc4ccccc4c3)CC2)nc1` [R-306465], the clearance in [3] was 13.3 mL/min/kg. For the same compound, the bioavailability in series [4] was found to be 20%. In series [10], this compound had a half-life of 1.5 h. Further, the AUC(0-inf) in series [5] amounted to 3380 ng·h/mL; in [6] it was 2650 ng·h/mL. Also, in the series on A2780 [1] (Homo sapiens, A2780), the pIC50 was 7.41. In [12], this compound registered a thermodynamic solubility of under 100 µg/mL. Also, the Vd in series [8] amounted to 0.6 L/kg.
